Source: ChEMBL document CHEMBL1155362, “Synthesis, characterization and derivatization of some novel types of mono- and bis-imidazolidineiminothiones and imidazolidineiminodithiones with antitumor, antiviral, antibacterial and antifungal activities--part I” (Eur J Med Chem, 2009)
≈ marks a conversion by molar mass, not a printed value.

Legend:
[1] = test system: HepG2; test: Cytotoxicity against human HepG2 cells assessed as surviving fraction after 48 hrs by SRB assay; format: functional, cell-based
In short: (§1)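 Cells seeded at 10⁴ cells/well and left 24 h to attach, then exposed to […] in triplicate wells per dose. Incubation 48 h, 37 °C, 5% CO₂. Cells fixed and stained with sulforhodamine B, excess dye removed with acetic acid, bound dye taken up in Tris EDTA and read on an ELISA reader. Surviving fraction plotted against concentration.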

[2] = Antitumor activity against mouse EAC cells assessed as inhibition of cell viability at 25 ug/ml after 2 hrs by trypan blue exclusion assay; format: functional; conditions: Ehrlich
In short: (§2)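 EAC cells aspirated from ascitic fluid of inoculated mice and diluted in saline; 0.1 mL cell suspension, 0.8 mL RPMI 1640 and 0.1 mL compound (25, 50 or 100) incubated 2 h at 37 °C; non-viable cells counted by trypan blue exclusion; % non-viable = dead/total × 100.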

[3] = Antitumor activity against mouse EAC cells assessed as inhibition of cell viability at 100 ug/ml after 2 hrs by trypan blue exclusion assay; format: functional; conditions: Ehrlich; in short: as §2
[4] = test system: MCF7; test: Cytotoxicity against human MCF7 cells assessed as surviving fraction after 48 hrs by SRB assay; format: functional, cell-based; in short: as §1
[5] = test system: HeLa; test: Cytotoxicity against human HeLa cells assessed as surviving fraction after 48 hrs by SRB assay; format: functional, cell-based; in short: as §1
[6] = Antitumor activity against mouse EAC cells assessed as inhibition of cell viability at 50 ug/ml after 2 hrs by trypan blue exclusion assay; format: functional; conditions: Ehrlich; in short: as §2
[7] = test system: Pseudomonas aeruginosa; test: Antibacterial activity against Pseudomonas aeruginosa NCIB 9016 at 2.5 mg/ml by agar disk diffusion assay; format: functional; conditions: for zone of inhibition at 2500 µg/mL: Pseudomonas aeruginosa, NCIB 9016, read-out: DIZ
[8] = test system: Candida albicans; test: Antifungal activity against Candida albicans IMRU 3669 at 5 mg/ml by agar disk diffusion assay; format: functional; conditions: Candida albicans, IMRU 3669; read-out: DIZ
In short: (§3)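 Fungi maintained on Czapek's Dox agar; agar well diffusion with 1 cm wells and […] of each concentration (1, 2.5, 5 mg/mL) in DMF; inhibition zone diameter measured.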

[9] = test system: Bacillus subtilis; test: Antibacterial activity against Bacillus subtilis NCIB 3610 at 2.5 mg/ml by agar disk diffusion assay; format: functional; conditions: for zone of inhibition at 2500 µg/mL: Bacillus subtilis, NCIB 3610, read-out: DIZ
[10] = test system: Aspergillus niger; test: Antifungal activity against Aspergillus niger Ferm-BAM C-21 at 5 mg/ml by agar disk diffusion assay; format: functional; conditions: read-out: DIZ; in short: as §3
[11] = test system: Bacillus subtilis; test: Antibacterial activity against Bacillus subtilis NCIB 3610 at 5 mg/ml by agar disk diffusion assay; format: functional; conditions: for zone of inhibition at 5000 µg/mL: Bacillus subtilis, NCIB 3610, read-out: DIZ
[12] = test system: Pseudomonas aeruginosa; test: Antibacterial activity against Pseudomonas aeruginosa NCIB 9016 at 5 mg/ml by agar disk diffusion assay; format: functional; conditions: Pseudomonas aeruginosa, NCIB 9016; read-out: DIZ
[13] = test system: HCT-116; test: Cytotoxicity against human HCT116 cells assessed as surviving fraction after 48 hrs by SRB assay; format: functional, cell-based; in short: as §1
[14] = test system: Bacillus subtilis; test: Antibacterial activity against Bacillus subtilis NCIB 3610 at 1 mg/ml by agar disk diffusion assay; format: functional; conditions: for zone of inhibition at 1000 µg/mL: Bacillus subtilis, NCIB 3610, read-out: DIZ
[15] = test system: Candida albicans; test: Antifungal activity against Candida albicans IMRU 3669 at 1 mg/ml by agar disk diffusion assay; format: functional; conditions: read-out: DIZ; in short: as §3
[16] = test system: U-251; test: Cytotoxicity against human U251 cells assessed as surviving fraction after 48 hrs by SRB assay; format: functional, cell-based; in short: as §1
[17] = test system: Candida albicans; test: Antifungal activity against Candida albicans IMRU 3669 at 2.5 mg/ml by agar disk diffusion assay; format: functional; conditions: read-out: DIZ; in short: as §3
[18] = test system: Pseudomonas aeruginosa; test: Antibacterial activity against Pseudomonas aeruginosa NCIB 9016 at 1 mg/ml by agar disk diffusion assay; format: functional; conditions: for zone of inhibition at 1000 µg/mL: Pseudomonas aeruginosa, NCIB 9016, read-out: DIZ
[19] = test system: Aspergillus niger; test: Antifungal activity against Aspergillus niger Ferm-BAM C-21 at 2.5 mg/ml by agar disk diffusion assay; format: functional; conditions: read-out: DIZ; in short: as §3
[20] = test system: Staphylococcus aureus; test: Antibacterial activity against Staphylococcus aureus NCTC 7447 at 5 mg/ml by agar disk diffusion assay; format: functional; conditions: read-out: DIZ
[21] = test system: Escherichia coli; test: Antibacterial activity against Escherichia coli NCTC 10416 at 5 mg/ml by agar disk diffusion assay; format: functional; conditions: read-out: DIZ
[22] = test system: Salmonella typhi; test: Antibacterial activity against Salmonella typhi NCIMB 9331 at 5 mg/ml by agar disk diffusion assay; format: functional, Salmonella enterica subsp. enterica serovar Typhi; conditions: Salmonella enterica, read-out: DIZ
[23] = test system: Bacillus subtilis; test: Antibacterial activity against Bacillus subtilis NCTC 1040 at 5 mg/ml by agar disk diffusion assay; format: functional; conditions: read-out: DIZ
[24] = Homo sapiens, MCF7, 48 h, read-out: IC50
[25] = Homo sapiens, HepG2, 48 h, read-out: IC50
[26] = Homo sapiens, HeLa, 48 h, read-out: IC50

Row | Structure (SMILES) | inhibition at 25 µg/mL [2] [%] | inhibition at 100 µg/mL [3] [%] | inhibition at 50 µg/mL [6] [%] | zone of inhibition at 2500 µg/mL [7] [mm] | zone of inhibition at 5000 µg/mL [8] [mm] | zone of inhibition at 2500 µg/mL [9] [mm] | zone of inhibition at 5000 µg/mL [10] [mm] | zone of inhibition at 5000 µg/mL [11] [mm] | zone of inhibition at 5000 µg/mL [12] [mm] | zone of inhibition at 1000 µg/mL [14] [mm] | zone of inhibition at 2500 µg/mL [17] [mm] | further results
1 | O=C1N(c2ccc(Cl)cc2)CC(=S)N1c1ccc(Cl)cc1 | 90 | 100 | 100 |  |  |  |  |  |  |  |  | IC50 ([1]; hepg2): Not Active; IC50 [4, 24]: 9.36 µg/mL (≈ 27.8 µM); IC50 ([5]; hela): Not Active
2 | CCOc1ccc(N2C(=O)N(c3c(CC)cc(Cc4cc(CC)c(N5C(=N)C(=S)N(c6ccc(OCC)cc6)C5=O)c(CC)c4)cc3CC)C(=N)C2=S)cc1 | 60 | 90 | 80 | 13 | 15 | 14 | 13 | 15 | 15 | 13 | 14 | IC50 [1, 25]: 5.44 µg/mL (≈ 7.02 µM); IC50 ([13]; Homo sapiens, HCT-116, 48 h, read-out: IC50): 4.36 µg/mL (≈ 5.63 µM); zone of inhibition at 1000 µg/mL [15]: 12 mm; IC50 [4, 24]: 2.15 µg/mL (≈ 2.77 µM); IC50 ([16]; Homo sapiens, U-251, 48 h, read-out: IC50): 1.01 µg/mL (≈ 1.3 µM); IC50 [5, 26]: 2.42 µg/mL (≈ 3.12 µM)
3 | CC1OC(=N)C(=S)N1c1ccc(Cl)c(Cl)c1 (configuration not stated) |  |  |  | 29 | 39 | 27 | 20 | 33 | 41 | 20 | 33 | zone of inhibition at 1000 µg/mL [18]: 15 mm; zone of inhibition at 1000 µg/mL [15]: 21 mm; zone of inhibition at 2500 µg/mL [19]: 11 mm
4 | N=C1C(=S)N(c2ccc(Br)cc2)C(=O)N1c1cc(Cl)c(Cl)cc1Cl |  |  |  |  | 14 |  |  |  |  |  |  | zone of inhibition at 5000 µg/mL [20]: 16.5 mm; zone of inhibition at 5000 µg/mL [21]: 16 mm; zone of inhibition at 5000 µg/mL [22]: 18 mm; zone of inhibition at 5000 µg/mL [23]: 16 mm
5 | O=c1n(-c2ccc(Cl)cc2)c2nc3ccccc3nc2n1-c1ccc(Cl)c(Cl)c1 | 30 | 95 | 70 |  |  |  |  |  |  |  |  | IC50 [1, 25]: 7.11 µg/mL (≈ 16.1 µM); IC50 ([13]; hct-116): Not Active; IC50 ([4]; mcf7): Not Active; IC50 ([16]; u-251): Not Active; IC50 [5, 26]: 7.38 µg/mL (≈ 16.7 µM)
6 | N#CC(=S)Nc1ccc(Cl)c(Cl)c1 |  |  |  |  |  |  |  |  | 19 |  |  | 
7 | CCN(CC)CC.N#CC(=S)Nc1ccc(Cl)c(Cl)c1 |  |  |  |  |  |  |  |  |  |  |  | diameter of the inhibition zone (DIZ) [7]: 16 mm; diameter of the inhibition zone (DIZ) [9]: 16 mm; diameter of the inhibition zone (DIZ) [11]: 17 mm; diameter of the inhibition zone (DIZ) [18]: 13 mm; diameter of the inhibition zone (DIZ) [14]: 15 mm
8 | N=C1C(=S)N(c2ccc(Cl)cc2)C(=O)N1c1cccc2ccccc12 |  |  |  | 16 | 14 | 18 | 12 | 19 | 18 | 17 | 12 | zone of inhibition at 1000 µg/mL [18]: 15 mm
